For one data set, the target named is Gamma-secretase. The experiment in a line: Inhibition of gamma secretase assessed as reduction of amyloid beta level in H4 cells. The data set is classed as cell-based, Homo sapiens. In a few lines: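 H4 cells; Aβ40 lowering measured in a cell-based assay; IC50 values are means of two experiments, 16 data points each, intra-assay variance <10%.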
Data set [1] has as its system Mus musculus. The experiment in a line: Inhibition of beta amyloid peptide in Tg2576 mouse brain at 30 umol/kg, po after 3 hrs. The data set is classed as functional. In a few lines: (§1)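 Tg2576 mice, single oral dose of 30 µmol/kg; brain and plasma sampled 3 h after dosing for Aβ (% inhibition) and compound levels; n = 7-10; means ± SEM.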
A short description of data set [2]: Drug level in Tg2576 mouse brain at 30 umol/kg, po after 3 hrs. The data set is classed as ADME, organism-based. Conditions: read-out: Drug uptake. In outline: as §1
In data set [3] the test system is Mus musculus. The experiment in a line: Inhibition of beta amyloid peptide in Tg2576 mouse plasma at 30 umol/kg, po after 3 hrs. Format: functional. In outline:
as §1

Data set [4] in a line: Drug level in Tg2576 mouse plasma at 30 umol/kg, po after 3 hrs. The settings on record: read-out: Drug uptake. Format: ADME, organism-based. In a few lines: as §1
Data set [5] relates to Mus musculus. The experiment in a line: Inhibition of beta amyloid peptide in po dosed Tg2576 mouse plasma after 3 hrs. Format: functional. In outline: (§2)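 Tg2576 mice dosed orally; brain and plasma Aβ measured 3 h after dosing; ED50 derived from dose-dependent Aβ reduction.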
Data set [6] has as its system Mus musculus. The experiment in a line: Inhibition of beta amyloid peptide in po dosed Tg2576 mouse brain after 3 hrs. Format: functional, organism-based. In outline:
as §2

In data set [7] the test system is Mus musculus. The experiment in a line: Inhibition of beta amyloid peptide in Tg2576 mouse brain at 4 umol/kg, po qd after 1 day. The data set is classed as functional. Set-up: scale not given: the % may be the effect or the level left. In outline:
(§3)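 Tg2576 mice dosed orally at 4 or 30 µmol/kg, once daily for 1 or 14 days or twice daily (30 µmol/kg); brain Aβ inhibition measured.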

Data set [8] relates to Mus musculus. Put plainly: Inhibition of beta amyloid peptide in Tg2576 mouse brain at 4 umol/kg, po qd after 14 days. Format: functional. The arrangement: scale not given: the % may be the effect or the level left. In outline:
as §3

Data set [9] has as its system Mus musculus. Put plainly: Inhibition of beta amyloid peptide in Tg2576 mouse brain at 30 umol/kg, po qd after 1 day. Format: functional. Set-up: scale not given: the % may be the effect or the level left. In a few lines: as §3
Data set [10] has as its system Mus musculus. Put plainly: Inhibition of beta amyloid peptide in Tg2576 mouse brain at 30 umol/kg, po, qd after 14 days. The arrangement: scale not given: the % may be the effect or the level left. Format: functional. In outline: as §3
For data set [11], the system named is Mus musculus. Put plainly: Inhibition of beta amyloid peptide in Tg2576 mouse brain at 30 umol/kg, po bid after 14 days. The arrangement: scale not given: the % may be the effect or the level left. Format: functional. In a few lines:
as §3

For data set [12], the species on record is Mus musculus. Put plainly: Reduction of beta amyloid peptide in Tg2576 mouse brain after 12 hrs. The data set is classed as functional, organism-based.
The species named for data set [13] is Mus musculus. The experiment in a line: Reduction of beta amyloid peptide in Tg2576 mouse plasma after 12 hrs. The data set is classed as functional, organism-based.
Data set [14] is filed under the species Mus musculus. The experiment in a line: Increase in beta amyloid peptide in Tg2576 mouse plasma after 24 hrs. Format: functional.
A short description of data set [15]: Clearance in Sprague-Dawley rat at 2.3 umol/kg, iv. The data set is classed as ADME, organism-based. Conditions: in vivo.
Data set [16] is described as follows: Terminal half life in Sprague-Dawley rat at 2.3 umol/kg, iv. The settings on record: in vivo. Format: ADME, organism-based.
Data set [17] in a line: Oral bioavailability in Sprague-Dawley rat at 35 umol/kg. Format: ADME, organism-based. The settings on record: in vivo. In a few lines:
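Rats dosed orally with a PEG-400 suspension at 35 µmol/kg; bioavailability from plasma exposure.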

Data set [18] in a line: Inhibition of human Cytochrome P450. Format: ADME. In outline: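 Inhibition of human CYPs measured in vitro as IC50.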
The next data set is filed under the species Homo sapiens. The experiment in a line: Ratio of IC50 for Notch processing to IC50 for amyloid beta processing.
Data set [19] relates to Mus musculus. Put plainly: Toxicity in Tg2576 mouse at 30 umol/kg, po bid after 10 days. Format: organism-based. Conditions: in vivo, 240 h. In outline:
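Tg2576 mice dosed orally at 30 µmol/kg twice daily; clinical signs, body weight and mortality monitored; intestinal histopathology assessed.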

Each structure is given as a SMILES string. Activity calls are given as the source filed them. The calls are words filed in the database; no cut-off is given here.

For `C[C@H](NC(=O)Cc1ccsc1)C(=O)NC1C(=O)N(C)N=Cc2ccccc21` (some centres undefined), the IC50 (commonly the concentration at which inhibition is half-maximal) on Gamma-secretase was 1 nM.
Still for that read-out and setting: the value for `C[C@H](NC(=O)Cc1ccc2ccccc2c1)C(=O)NC1C(=O)N(C)N=Cc2ccccc21` (some centres undefined) was 269 nM.
On the same count and under the same terms, then `C[C@H](NC(=O)Cc1ccco1)C(=O)NC1C(=O)N(C)N=Cc2ccccc21` (some centres undefined), with 24 nM.
Turning to `C[C@H](NC(=O)Cc1cccc(F)c1)C(=O)NC1C(=O)N(C)N=Cc2ccccc21` (some centres undefined), the IC50 on Gamma-secretase stood at 8 nM.
With `C[C@H](NC(=O)Cc1cccnc1)C(=O)NC1C(=O)N(C)N=Cc2ccccc21` (some centres undefined), on Gamma-secretase, the IC50 is 162 nM.
Still for that read-out and setting: then `CC(C)C[C@H](NC(=O)[C@H](O)c1ccccc1)C(=O)NC1C(=O)N(C)N=Cc2ccccc21` (some centres undefined), with 56 nM; and `CC(C)C[C@H](NC(=O)CC1CCCCC1)C(=O)NC1C(=O)N(C)N=Cc2ccccc21` (some centres undefined), with 14 nM.
Take `CC(C)C[C@H](NC(=O)Cc1ccccc1F)C(=O)NC1C(=O)N(C)N=Cc2ccccc21` (some centres undefined): at Gamma-secretase, the IC50 was determined as 22 nM.
Same read-out and setting: then `C[C@H](NC(=O)Cc1cccc(Cl)c1)C(=O)NC1C(=O)N(C)N=Cc2ccccc21` (some centres undefined), with 10 nM.
As to `C[C@H](NC(=O)Cc1cc(F)cc(F)c1)C(=O)NC1C(=O)N(C)NCc2ccccc21` (some centres undefined), on Gamma-secretase, the IC50 was 9 nM. For the same compound, the figures for the inhibition in vivo at 30 µmol/kg in the data set with Mus musculus [1] and in the data set on Mus musculus [3] were 51% and 80%, respectively. The concentration at 3 h in data set [2] amounted to 6 nM; in data set [4], 205 nM. Moreover, in the data set on Mus musculus [5], the ED50 (usually the midpoint of the dose-response relation) was 5 µmol/kg.
Regarding `C[C@H](NC(=O)Cc1cc(F)cc(F)c1)C(=O)NC1C(=O)N(C)N=Cc2ccccc21` (some centres undefined), the IC50 on Gamma-secretase stood at 6 nM. Besides, the figures for the inhibition in vivo at 30 µmol/kg in the data set with Mus musculus [1] and in the data set with Mus musculus [3] were 54% and 75%, respectively. Besides, the figures for the concentration at 3 h in data set [2] and in [4] were 12 nM and 199 nM, respectively.
As to `C[C@H](NC(=O)Cc1ccc(F)cc1)C(=O)NC1C(=O)N(C)N=Cc2ccccc21` (some centres undefined), the IC50 at Gamma-secretase is 59 nM.
For `C[C@H](NC(=O)[C@@H](O)c1cc(F)cc(F)c1)C(=O)N[C@H]1C(=O)N(C)N=Cc2ccccc21`, on Gamma-secretase, the IC50 was 30 nM. Further, in the data set with Mus musculus [1], the inhibition in vivo – broadly, the share of the control response that was lost under treatment – at 30 µmol/kg is 29%. The values for the concentration at 3 h in data set [2] and in data set [4] were 72 nM and 546 nM, respectively.
Take `CC(C)C[C@H](NC(=O)Cc1cccc(F)c1)C(=O)NC1C(=O)N(C)N=Cc2ccccc21` (some centres undefined): the IC50 at Gamma-secretase was 2 nM.
For `C[C@H](NC(=O)[C@H](O)c1cc(F)cc(F)c1)C(=O)N[C@H]1C(=O)N(C)N=Cc2ccccc21`, the IC50 on Gamma-secretase was 750 nM.
As for `CC(C)C[C@H](NC(=O)Cc1cc(F)cc(F)c1)C(=O)NC1C(=O)N(C)N=Cc2ccccc21` (some centres undefined), the IC50 on Gamma-secretase is 0.5 nM.
Still for that read-out and setting: the value for `CC(C)C[C@H](NC(=O)[C@@H](O)c1ccccc1)C(=O)NC1C(=O)N(C)N=Cc2ccccc21` (some centres undefined) was 0.4 nM; that for `C[C@H](NC(=O)[C@@H](O)c1cc(F)cc(F)c1)C(=O)NC1C(=O)N(C)N=Cc2ccccc21` (some centres undefined) was 0.2 nM.
With `CC(C)C[C@H](NC(=O)Cc1ccc(F)cc1)C(=O)NC1C(=O)N(C)N=Cc2ccccc21` (some centres undefined), the IC50 at Gamma-secretase came out at 14 nM.
As to `C[C@H](NC(=O)[C@@H](O)c1cc(F)cc(F)c1)C(=O)N[C@@H]1C(=O)N(C)N=Cc2ccccc21`, the IC50 on Gamma-secretase is 0.3 nM; in [18], greater than 100000 nM. In addition, the results for the inhibition in vivo at 30 µmol/kg in the data set on Mus musculus [1] and with Mus musculus [3] were 90% and 88%, respectively. The results for the concentration at 3 h in [2] and in [4] were 133 nM and 1960 nM, respectively. Besides, the outcome with Mus musculus [6], in the data set listed under Mus musculus [12] and in the data set listed under Mus musculus [13] was Active. Further, the Activity with Mus musculus [7] was 25%; in the data set with Mus musculus [8], 38%; in the data set on Mus musculus [9] it was 83%; in the data set on Mus musculus [10], 89%; in the data set with Mus musculus [11], 98%; in the data set filed under Mus musculus [14] it was 60%. The Activity result with Mus musculus [19] was “Toxic”. In addition, in data set [15], the clearance (usually a measure of how efficiently the substance is removed, as volume per time) is 5.2 mL/min/kg. The half-life (commonly how long it takes for the measured level to halve) in data set [16] is 4.6 h. For the same compound, in [17], the bioavailability (as a rule, dose-corrected exposure relative to a reference, in per cent) was 31%. Also, the Ratio IC50 in the data set filed under Homo sapiens came out at 0.5.
Turning to `C[C@H](NC(=O)CC1CCCCC1)C(=O)NC1C(=O)N(C)N=Cc2ccccc21` (some centres undefined), at Gamma-secretase, the IC50 came to 43 nM.
The same measure, in the same setting: the value for `C[C@H](NC(=O)Cc1cccs1)C(=O)NC1C(=O)N(C)N=Cc2ccccc21` (some centres undefined) was 3 nM; that for `CC1=NN(C)C(=O)C(NC(=O)[C@H](C)NC(=O)Cc2cc(F)cc(F)c2)c2ccccc21` (some centres undefined) was 1.3 nM.
Take `CC(C)C[C@H](NC(=O)Cc1ccsc1)C(=O)NC1C(=O)N(C)N=Cc2ccccc21` (some centres undefined): the IC50 on Gamma-secretase is 0.7 nM.
On to `CC(C)N1N=Cc2ccccc2C(NC(=O)[C@H](C)NC(=O)Cc2cc(F)cc(F)c2)C1=O` (some centres undefined), for which the IC50 on Gamma-secretase came to 4 nM.
For the compound `C[C@H](NC(=O)[C@H](O)c1cc(F)cc(F)c1)C(=O)N[C@@H]1C(=O)N(C)N=Cc2ccccc21`, on Gamma-secretase, the IC50 amounted to 10 nM. Besides, the results for the inhibition in vivo at 30 µmol/kg with Mus musculus [1] and in the data set with Mus musculus [3] were 91% and 86%, respectively. In addition, the concentration at 3 h stood at 202 nM in data set [2] and 2750 nM in [4]. Moreover, in the data set on Mus musculus [6], the outcome was Active.
As for `C[C@H](NC(=O)C(=O)c1cc(F)cc(F)c1)C(=O)NC1C(=O)N(C)N=Cc2ccccc21` (some centres undefined), the IC50 on Gamma-secretase is 1 nM. Moreover, the inhibition in vivo at 30 µmol/kg in the data set with Mus musculus [1] turned out to be 92%; in the data set with Mus musculus [3] it was 98%. Moreover, the figures for the concentration at 3 h in [2] and in data set [4] were 280 nM and 2090 nM, respectively.
As to `CC1=NN(C)C(=O)C(NC(=O)[C@H](C)NC(=O)Cc2ccoc2)c2ccccc21` (some centres undefined), the IC50 on Gamma-secretase was 2 nM.
On the same count and under the same terms, the value for `CC(C)C[C@H](NC(=O)Cc1cccs1)C(=O)NC1C(=O)N(C)N=Cc2ccccc21` (some centres undefined) was 1.9 nM.

Values taken from ChEMBL document CHEMBL1139985, “Discovery of (S)-2-((S)-2-(3,5-difluorophenyl)-2-hydroxyacetamido)-N-((S,Z)-3-methyl-4-oxo-4,5-dihydro-3H-benzo[d][1,2]diazepin-5-yl)propanamide (BMS-433796): a gamma-secretase inhibitor with Abeta lowering activity in a transgenic mouse model of Alzheimer's disease” (Bioorg Med Chem Lett, 2007).
